Calls of active or inactive are those of the source. The rule behind the calls is not given here.
Assays:
[1] = tested on: U-937; experiment: Antiproliferative activity against human U937 cells at […] to […] nM after 72 hrs by CellTiter-Glo assay; assay type: functional, cell-based
[2] = Increase in secretion of basic-FGF in TNFalpha activated RA patient-derived synovial fibroblasts at 0.6 to 3 uM preincubated for 3 hrs followed by TNFalpha stimulation measured after 18 hrs by sandwich immunoassay; settings: human
Procedure, shortened: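 Primary RA patient synovial fibroblasts (donor RA2159) were seeded at 1000 cells/well, grown about 24 h, then starved overnight and again about 4 h in basal medium with 0.1% BSA. Cells were pre-incubated 3 h with inhibitor (0.6 or 3 μM) or DMSO, then stimulated 18 h with 10 ng/mL TNFα. Paired wells were pooled, in biological duplicate. Pooled supernatants were diluted 1:3 and read on Luminex bead sandwich immunoassays, with mock-medium background and spiked-ligand controls.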

[3] = tested on: BaF3; experiment: Antiproliferative activity against mouse BA/F3 cells harboring NRAS G12D mutant after 72 hrs by CellTiter-Glo assay; assay type: functional, cell-based; settings: BaF3, 72 h
Procedure, shortened: (§1)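 Ba/F3 parental or RAS-transformed cells were seeded at 1000 viable cells/well, without or with IL-3 as the line states, at 37 °C and 5% CO2. After 4 h, nine four-fold serial dilutions were added in triplicate (final 0.5–30,000 nM, 0.3% DMSO). DMSO wells served as 100% viability.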

[4] = Antiproliferative activity against human SW156 cells harboring wild type KRAS after 72 hrs by CellTiter-Glo assay; assay type: functional, cell-based
[5] = target: T1, Mitogen-activated protein kinase kinase kinase 7 (Homo sapiens) (UniProt O43318); experiment: Inhibition of TAK1 in RA patient-derived synovial fibroblasts assessed as inhibition of poly(I:C)-induced cytokine secretion at 3 uM preincubated for 3 hrs followed by poly(I:C) stimulation measured after 18 hrs by sandwich immunoassay
T1 sequence (whole entry): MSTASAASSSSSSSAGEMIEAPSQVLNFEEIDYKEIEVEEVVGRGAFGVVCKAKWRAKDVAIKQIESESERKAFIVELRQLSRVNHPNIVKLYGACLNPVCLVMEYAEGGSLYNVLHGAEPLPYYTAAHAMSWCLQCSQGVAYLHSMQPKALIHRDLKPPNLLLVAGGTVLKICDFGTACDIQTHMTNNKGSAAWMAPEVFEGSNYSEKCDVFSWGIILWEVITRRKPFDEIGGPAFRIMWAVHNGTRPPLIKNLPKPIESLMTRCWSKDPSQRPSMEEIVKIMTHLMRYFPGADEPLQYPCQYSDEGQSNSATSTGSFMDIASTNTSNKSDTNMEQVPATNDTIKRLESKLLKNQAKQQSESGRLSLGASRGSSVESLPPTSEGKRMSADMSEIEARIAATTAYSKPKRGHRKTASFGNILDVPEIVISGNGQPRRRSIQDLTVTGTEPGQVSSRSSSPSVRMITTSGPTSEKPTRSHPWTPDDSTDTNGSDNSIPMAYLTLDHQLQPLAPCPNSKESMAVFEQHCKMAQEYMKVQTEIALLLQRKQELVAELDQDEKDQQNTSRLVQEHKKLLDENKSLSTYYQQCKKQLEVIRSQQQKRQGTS
Procedure, shortened: (§2)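 Primary RA synovial fibroblasts (donor RA2159) seeded 1000 cells/well and grown ~24 h at 37 °C, 5% CO2. Starved overnight in basal medium, then ~4 h in basal medium with 0.1% BSA. Two adjacent wells pooled per replicate, in biological duplicate. Supernatants diluted 1:3 and run on Luminex 27-plex/21-plex sandwich immunoassays for 48 analytes, with spiked-ligand and mock-supernatant background controls.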

[6] = tested on: BaF3; experiment: Antiproliferative activity against mouse BA/F3 cells after 72 hrs by CellTiter-Glo assay; assay type: cell-based; settings: BaF3, 72 h
[7] = tested on: HEL; experiment: Antiproliferative activity against human HEL cells at […] to […] nM after 72 hrs by CellTiter-Glo assay; assay type: functional, cell-based
[8] = tested on: SK-CO-1; experiment: Antiproliferative activity against human SKCO1 cells harboring KRAS G12V mutant after 72 hrs by CellTiter-Glo assay; assay type: functional, cell-based; settings: SK-CO-1, 72 h
[9] = tested on: NCI-H358; experiment: Antiproliferative activity against human NCI-H358 cells harboring KRAS G12C mutant after 72 hrs by CellTiter-Glo assay; assay type: functional, cell-based
Procedure, shortened: (§3)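 NCI-H23 or NCI-H358 cells seeded at 2000 cells/well and grown 48 h before drug. Varying doses were added and cells incubated 72 h. Viability was read as CellTiter-Glo luminescence, and growth-inhibition IC50 was calculated from dose-response curves.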

[10] = target: T1, Mitogen-activated protein kinase kinase kinase 7 (Homo sapiens); experiment: Inhibition of TAK1 in RA patient-derived synovial fibroblasts assessed as inhibition of IL-1alpha-induced cytokine secretion at 3 uM preincubated for 3 hrs followed by IL-1alpha stimulation measured after 18 hrs by sandwich immunoassay; procedure, shortened: as §2
[11] = tested on: MOLM-14; experiment: Antiproliferative activity against human MOLM14 cells harboring FLT3-ITD mutant at […] to […] nM after 72 hrs by CellTiter-Glo assay; assay type: functional, cell-based
[12] = tested on: BaF3; experiment: Antiproliferative activity against mouse BA/F3 cells harboring KRAS G12D mutant after 72 hrs by CellTiter-Glo assay; assay type: functional, cell-based; settings: BaF3, 72 h
[13] = target: T2, Mitogen-activated protein kinase kinase kinase 7 (Homo sapiens, UniProt O43318); experiment: Inhibition of TAK1 (unknown origin) by LanthaScreen assay
T2 sequence (O43318 whole entry): T1 sequence (whole entry)

[14] = target: Receptor-type tyrosine-protein kinase FLT3 (Homo sapiens, UniProt P36888); experiment: Inhibition of FLT3 (unknown origin)
[15] = tested on: PANC-1; experiment: Antiproliferative activity against human PANC1 cells harboring KRAS G12D mutant after 72 hrs by CellTiter-Glo assay; assay type: functional, cell-based; settings: PANC-1, 72 h
[16] = tested on: BaF3; experiment: Antiproliferative activity against mouse BA/F3 cells harboring NRAS G12D mutant after 72 hrs in presence of IL-3 by CellTiter-Glo assay; assay type: functional, cell-based; settings: BaF3, 72 h; procedure, shortened: as §1
[17] = tested on: NCI-H23; experiment: Antiproliferative activity against human NCI-H23 cells harboring KRAS G12C mutant after 72 hrs by CellTiter-Glo assay; assay type: functional, cell-based; procedure, shortened: as §3
[18] = tested on: NALM-6; experiment: Antiproliferative activity against human NALM6 cells harboring NARS A146T mutant at […] to […] nM after 72 hrs by CellTiter-Glo assay; assay type: functional, cell-based
[19] = tested on: ASPC1; experiment: Antiproliferative activity against human AsPC1 cells harboring KRAS G12D mutant after 72 hrs by CellTiter-Glo assay; assay type: functional, cell-based; settings: ASPC1, 72 h
[20] = target: T1, Mitogen-activated protein kinase kinase kinase 7 (Homo sapiens); experiment: Inhibition of TAK1 in RA patient-derived synovial fibroblasts assessed as inhibition of TNFalpha-induced cytokine secretion at 3 uM preincubated for 3 hrs followed by TNFalpha stimulation measured after 18 hrs by sandwich immunoassay; procedure, shortened: as §2
[21] = Antiproliferative activity against human URMC6 cells harboring wild type KRAS after 72 hrs by CellTiter-Glo assay; assay type: functional, cell-based
[22] = tested on: SW-620; experiment: Antiproliferative activity against human SW620 cells harboring KRAS G12V mutant after 72 hrs by CellTiter-Glo assay; assay type: functional, cell-based; settings: SW-620, 72 h
[23] = tested on: BaF3; experiment: Antiproliferative activity against mouse BA/F3 cells harboring KRAS G12D mutant after 72 hrs in presence of IL-3 by CellTiter-Glo assay; assay type: functional, cell-based; settings: BaF3, 72 h
[24] = target: T1, Mitogen-activated protein kinase kinase kinase 7 (Homo sapiens); experiment: Inhibition of biotin-labeled N-(2-(2-(2-(2-(4-(4-((4-((2-Acrylamidophenyl)amino)-5-chloropyrimidin-2-yl)amino)phenyl)piperazin-1-yl)ethoxy)ethoxy)ethoxy)ethyl)-5-((3aS,4S,6aR)-2-oxohexahydro-1H-thieno[3,4-d]imidazol-4-yl)pentanamide probe binding to TAK1 in human NCI-H358 cells at 10 uM after 6 hrs by immunoblot based competitive pull down assay; assay type: cell-based
Procedure, shortened: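 H358 cells given 1 or 10 μM compound for 6 h, medium removed, cells rinsed twice with cold PBS and lysed in MPER buffer. Lysates incubated overnight at 4 °C with 1 μM biotinylated covalent probe, captured on streptavidin beads, and TAK1 recovery assessed by immunoblotting with anti-TAK1 antibody.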

[25] = tested on: NCI-H23; experiment: Antiproliferative activity against human NCI-H23 cells harboring KRAS G12C mutant at; assay type: functional, cell-based
[26] = tested on: NCI-H358; experiment: Antiproliferative activity against human NCI-H358 cells harboring KRAS G12C mutant at; assay type: functional, cell-based

Receptor-type tyrosine-protein kinase FLT3, sequence (P36888 whole entry): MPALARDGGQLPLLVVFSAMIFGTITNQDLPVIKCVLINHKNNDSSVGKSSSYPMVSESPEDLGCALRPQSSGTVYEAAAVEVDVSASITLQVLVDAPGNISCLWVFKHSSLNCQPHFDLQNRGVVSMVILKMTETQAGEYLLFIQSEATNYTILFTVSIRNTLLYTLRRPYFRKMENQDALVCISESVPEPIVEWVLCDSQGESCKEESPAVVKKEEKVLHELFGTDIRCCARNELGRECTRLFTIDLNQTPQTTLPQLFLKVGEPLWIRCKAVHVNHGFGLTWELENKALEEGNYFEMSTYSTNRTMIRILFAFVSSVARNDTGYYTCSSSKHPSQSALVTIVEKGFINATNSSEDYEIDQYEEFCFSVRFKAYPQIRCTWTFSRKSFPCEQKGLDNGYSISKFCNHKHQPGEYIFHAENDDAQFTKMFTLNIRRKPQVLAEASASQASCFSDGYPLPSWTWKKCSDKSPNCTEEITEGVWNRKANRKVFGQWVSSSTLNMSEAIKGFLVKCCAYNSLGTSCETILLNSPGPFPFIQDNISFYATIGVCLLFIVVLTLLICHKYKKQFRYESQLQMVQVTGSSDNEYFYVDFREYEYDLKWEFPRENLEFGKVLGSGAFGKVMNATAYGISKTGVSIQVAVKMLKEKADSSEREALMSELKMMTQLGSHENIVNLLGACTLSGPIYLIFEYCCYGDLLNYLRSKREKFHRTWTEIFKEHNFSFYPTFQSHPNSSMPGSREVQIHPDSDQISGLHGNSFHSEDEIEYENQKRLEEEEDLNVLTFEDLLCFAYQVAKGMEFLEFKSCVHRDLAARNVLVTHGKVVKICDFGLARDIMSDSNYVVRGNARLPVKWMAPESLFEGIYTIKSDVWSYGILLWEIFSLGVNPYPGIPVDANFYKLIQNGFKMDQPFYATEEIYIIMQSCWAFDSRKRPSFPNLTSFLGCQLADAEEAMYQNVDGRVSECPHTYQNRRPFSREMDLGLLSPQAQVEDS

In the case of `C=CC(=O)Nc1ccccc1Oc1nc(Nc2ccc(N3CCN(C)CC3)cc2)ncc1Cl`, the Activity [1] is reported as “Active”, the Activity [2] is reported as “Toxic” and the IC50 [3] is reported as 10 nM. For the same compound, the IC50 [4] was 2880 nM, the inhibition [5] was “Active” and the IC50 [6] was 274 nM. For the same compound, the Activity [7] was “inactive”, the IC50 [8] was 294 nM and the Activity [9] was “Active”. The inhibition [10] was “Active”, the Activity [11] was “Active” and the IC50 [12] was 28 nM. The IC50 [13] was 5.1 nM, the IC50 [14] was 0.63 nM and the IC50 [15] was 1260 nM. The IC50 [16] was 61 nM, the Activity [17] was “Active” and the Activity [18] was “inactive”. For the same compound, the IC50 [19] was 1850 nM, the inhibition [20] was “Active” and the IC50 [21] was 524 nM. The IC50 [22] was 767 nM, the IC50 [23] was 93 nM and the inhibition [24] was “Active”.
For `N#CC[C@H](C1CCCC1)n1cc(-c2ncnc3[nH]ccc23)cn1`, the Activity [25] was “Active” and the Activity [26] was “Active”.
